The list is a sample of the results.
Apaf1 activ – activators of human Apaf-1 apoptosome, primary screen, biochemical, DEVD-Rh110 fluorescence, uHTS; Apoptotic protease-activating factor 1 (Homo sapiens), O14727; Apaf-1 apoptosome caspase-3 activation; active compounds read low; activity change, negative = activation, % at 20 µM; actives 0.31% (n = 330,000);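 active = activity change at or below -40% at 20 µM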
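Schedule: 30 min preincubation, 50 min reaction, room temperature / System: biochemical Apaf-1 apoptosome reconstitution / Medium: 20 mM HEPES pH 7.5 with CHAPS, BSA / Evaluation: Caspase-3 cleavage activity downstream of Apaf-1 activation / Detection: Caspase-3-released Rh110 fluorescence, 540 nm emission, 480 nm excitation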
Rh110 act interf – Rh110 fluorescence interference by putative Apaf-1 activators, confirmation, artefact control for Apaf-1 activator project, biochemical, 20 µM; shares compounds with Apaf1 activ; quenched caspase reaction, Ex480/Em540; AID 504616, 2011; fluorescence interference (activity change), % at 20 µM, hits read low; 980 tested, under 10 active;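 active = mean activity change at or below -40% when tested at 20 µM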
Apaf-1 act conf2 – Apaf-1 activators, single-dose retest, confirmation, biochemical, fluorescence, DEVD-Rh110, 20 µM; activity change, negative = activation, % at 20 µM; shares compounds with Apaf1 activ; actives 5% (n = 980); AID 504617, 2011; reconstituted apoptosome caspase-3 activity; active compounds read low;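 active = mean activity change at or below -40%, meaning activation of 40% or more, at 20 µM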
* hit, by the source's call; / = no result shown.

SMILES	Apaf1 activ	Rh110 act interf	Apaf-1 act conf2
COCCNC(=O)CN(c1cccc(OC)c1)S(=O)(=O)c1ccc(C)cc1	57	/	/
C=CCC[C@@H](Cc1ccc(F)cc1)C(=O)OC[C@@H]1CCCN1C(=O)[C@H](CC=C)CC(=O)N[C@H](CO)Cc1ccccc1	43	/	/
CCc1cccc(NC(=S)Nc2cccc3ccccc23)c1	79	/	/
COc1ccc2nc3cc(Cl)ccc3c(Nc3cc(CN4CCCC4)c(O)c(CN4CCCC4)c3)c2n1	62	/	/
CC(=O)c1cc(F)c(N2CCN(CCC#N)CC2)cc1C	-456*	9	13
O=C(CSc1ccc2nnc(CCNC(=O)c3ccccc3)n2n1)Nc1ccccc1	-293*	3	-3
O=C(C(Cc1ccccc1)N1C(=O)c2ccccc2C1=O)N1c2ccccc2CCc2ccccc21 (centres undefined)	40	/	/
COc1cccc(NC(=S)Nc2cccc3ccccc23)c1	94	/	/
COCCCC/C(=N\OCCN)c1ccc(C(F)(F)F)cc1	44	/	/
Cc1cc(N2CCCCC2)nc(N2CCOCC2)n1	-57*	6	10
COc1cc2c(cc1OC)CN(Cc1cc(=O)n3c(-c4ccccc4)csc3n1)CC2	42	/	/
O/C=c1\ccc2cccc3nc(C(F)(F)F)nc1c23	79	/	/
Nc1ccc2nn(-c3ccccc3)nc2c1	93	/	/
CC1=NN(c2ccccc2)C(=O)/C1=C/c1ccc(-c2ccc(C)c(C(=O)O)c2)o1	68	/	/
CCCCNC(=O)C(C1CCCCC1)N(CCN(C)C)C(=O)CCCN1C(=O)NC(c2ccc(-c3ccccc3)cc2)C(C(=O)OCc2ccccc2)=C1C (centres undefined)	64	/	/
CC(NC(=O)c1ccccc1Cl)C(=O)O (centres undefined)	-532*	-1	3
Cc1cccc(OCc2n(CC(=O)OC3CC(C)CCC3C(C)C)c3ccccc3[n+]2C)c1 (centres undefined)	50	/	/
Cc1ccc(/C=N/NC(=O)CNC(=O)c2ccc(S(=O)(=O)N3CCCC3)cc2)o1	-522*	11	8
COc1cccc(CNC(=O)CN2C(=O)COc3ccc(S(=O)(=O)N4CCCC4)cc32)c1	-82*	0	6
O=C(c1ccc(F)cc1)[C@@H]1[C@@H](C(=O)c2ccccc2)[C@@]2(C(=O)Nc3ccccc32)[C@H]2c3ccccc3C=CN12	73	/	/
Cn1nccc1C(=O)N1CCN(C23CC4CC(CC(C4)C2)C3)CC1	-56*	10	17
COc1ccc(NC(=O)C(c2ccccn2)N(C(C)=O)c2ccc(C)cc2)cc1 (centres undefined)	-415*	8	6
CCOc1cccc(N(C(=O)C2COc3ccccc3O2)C(C(=O)NC2CCCCC2)c2ccc(O)cc2)c1 (centres undefined)	47	/	/
O=C1CCN(Cc2ccccc2)C=C1c1ccc(Cl)cc1	47	/	/
COc1ccccc1/C=C/C(=O)OCC(=O)NC1CCS(=O)(=O)C1 (centres undefined)	-78*	-5	5
SMILES	Apaf1 activ	Rh110 act interf	Apaf-1 act conf2
O=C(Nc1cccc([N+](=O)[O-])c1)Nc1ccc2c(c1)OCCO2	-288*	5	3
NS(=O)(=O)c1ccc(Cc2ncc(C(F)(F)F)cc2Cl)s1	-40*	1	8
CN1c2ccccc2C(C)(C)C12C=Nc1c(cc(N3CCOCC3)c3ccccc13)O2 (centres undefined)	69	/	/
COc1ccc(C[C@H]2CN3C(=NC[C@@H]3C(C)C)N2C[C@H](C)NC(=O)c2ccc(C)c(Br)c2)cc1	48	/	/
C=CCn1c(NC(=O)c2ccc(Br)o2)c(S(=O)(=O)c2ccccc2)c2nc3ccccc3nc21	63	/	/
COc1ccc(-c2cc(=O)oc3cc(OCC(=O)Nc4ccc(CCO)cc4)ccc23)cc1	-55*	0	-20
COc1ccc(CC(=O)N(C)CC(=O)Nc2ccccc2Cl)cc1S(=O)(=O)N1CCOCC1	59	/	/
O=C(O)CC(NC(=O)c1sc2ccccc2c1Cl)c1ccc(OC2CCCC2)cc1 (centres undefined)	44	/	/
C#CCOCCOCCOCCNc1nc(N2CCN(C(=O)CCCCCCCCCCNC(=O)[C@@H](CCSC)n3cc(CCO)nn3)CC2)nc(N2CCN(C(=O)CCCCCCCCCCNC(=O)[C@H]([C@@H](C)CC)n3cc(CCCCN=C(N)N)nn3)CC2)n1	64	/	/
O=C(Nc1ccc(-c2nc3ccc(NC(=O)c4cccs4)cc3[nH]2)cc1)c1cccs1	69	/	/
Cc1ccc(C)c(S(=O)(=O)c2c(C)cc(C)nc2Cl)c1	-303*	1	8
Cc1ccc(S(=O)(=O)NC2=C(N3CCN(c4ccccc4F)CC3)C(=O)c3ccccc3C2=O)cc1	76	/	/
COc1cc(/C=C/C(=O)OCC(=O)Nc2cc(C)c(C)cc2[N+](=O)[O-])ccc1O	-71*	-3	-27
CCOC(=O)Nc1ccc(NCc2ccc(F)cc2)nc1N	96	/	/
NC(=O)C1CCN(C2=C(Cl)C(=O)c3ccccc3C2=O)CC1	73	/	/
Cc1ccc(NC(=S)Nc2cccc3cnccc23)c(C)c1	96	/	/
COc1ccc(-n2nc(C(=O)NCC(=O)NC3CCCC(C)C3C)c3ccccc3c2=O)c(OC)c1 (centres undefined)	55	/	/
CCn1c(=O)c2cc(C(=O)N(C)c3cc(C)ccc3OC)sc2c2ccccc21	53	/	/
CNC(=O)NCC12CC3CC(CC(C3)C1)C2	-293*	10	10
C=CCNc1nc(Cl)nc(Nc2ccc(OCC)cc2)n1	-51*	-2	11
CCOc1ccccc1NC(=O)c1ccc(Cl)c(NC(=O)CC(c2ccccc2)c2ccccc2)c1	-55*	6	14
CCOC(=O)C1(Cc2ccccc2C)CCCN(C(=O)c2ccc3nccnc3c2)C1 (centres undefined)	-330*	12	14
CN(Cc1ccccc1)c1oc(-c2ccco2)nc1C#N	41	/	/
O=C(Nc1ccc2nsnc2c1)N1CCCCC1	73	/	/
Cc1[nH]n(-c2ccc([N+](=O)[O-])cc2)c(=O)c1/C=N/N1CCOCC1	44	/	/
SMILES	Apaf1 activ	Rh110 act interf	Apaf-1 act conf2
C#CCOCCOCCOCCNc1nc(N2CCN(C(=O)CCCCCCCCCCNC(=O)[C@H]([C@@H](C)CC)n3cc(CCCCCN)nn3)CC2)nc(N2CCN(C(=O)CCCCCCCCCCNC(=O)[C@@H]([C@H](C)CC)n3cc(CCCCCN)nn3)CC2)n1	78	/	/
CCN1CCN(S(=O)(=O)c2ccc(Cl)c(C(=O)Nc3ccccc3N3CCCC3)c2)CC1	-74*	11	13
CC(C)(C)c1cc(CCC(=O)Nc2ccncc2)cc(C(C)(C)C)c1O	-450*	4	11
CCN1CCN(C2=C(NS(=O)(=O)c3ccc(Br)cc3)C(=O)c3ccccc3C2=O)CC1	88	/	/
COC(C[C@H]1O[C@@H]1C(=O)[C@H](C)OCc1ccccc1)OC	48	/	/
CSc1nc2c(c(=O)[nH]c(=O)n2C)n1Cc1ccccc1	-48*	3	13
CCN(Cc1ccccc1)C(=O)c1cccc(S(=O)(=O)N2CCN(c3ccc(F)cc3)CC2)c1	42	/	/
COc1cc(OC)c2c(-c3ccccc3)cc(=O)oc2c1C(CCN1CCOCC1)c1ccc2c(c1)OCO2 (centres undefined)	42	/	/
c1csc(-c2nc3c4ccccc4c4ccccc4c3[nH]2)c1	44	/	/
COc1cccc(C(=O)NN2C(=S)N(c3ccccc3)C(=O)C2CC(N)=O)c1 (centres undefined)	-83*	-8	11
Oc1ccc(N=Cc2ccc(O)c(O)c2)cc1	75	/	/
Cc1sc2ncn(CC(=O)NCCCC(=O)N3CCN(c4ccccc4)CC3)c(=O)c2c1C	-313*	2	8
O=S(=O)(c1ccc(NC(=S)Nc2ccc(OC(F)F)cc2)cc1)N1CCOCC1	-66*	10	18
CN1C(C(=O)NCC2CC2)CC2Cn3c(nc4cc5ccccc5cc43)C21 (centres undefined)	41	/	/

High-throughput results (PubChem)
